Results as given in ChEMBL document CHEMBL4402564, “Synthetic Lethality in Pancreatic Cancer: Discovery of a New RAD51-BRCA2 Small Molecule Disruptor That Inhibits Homologous Recombination and Synergizes with Olaparib” (J Med Chem, 2020).
Active and inactive are the calls of the source. The calls are words filed in the database; no cut-off is given here.

What was measured:
CAPAN-1 = assay: Induction of DNA damage in BRCA2 defective human Capan1 cells assessed as increase in gamma-H2AX labelling […] hrs by immunofluorescence microscopic analysis; assay type: functional, cell-based
Summary of the method: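 Cells exposed 48 h to 20 μM disruptor alone or with 10 μM olaparib, in medium with 0.6% DMSO. Nuclear γ-H2AX foci visualized by immunofluorescence and percentage of labeled nuclei scored. BxPC-3 (functional BRCA2) and Capan-1 (BRCA2-defective) cultures in RPMI 1640 with 10% FBS.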

[1] = molecular target: T1, DNA repair protein RAD51 homolog 1 (Homo sapiens, UniProt Q06609); assay: Inhibition of biotinylated BRC4 peptide binding to His-tagged human RAD51 expressed in Escherichia coli Rosetta(DE3) pLysS cells assessed as BRC4-RAD51 protein -protein interaction by competitive ELISA
T1 sequence (Q06609 whole entry): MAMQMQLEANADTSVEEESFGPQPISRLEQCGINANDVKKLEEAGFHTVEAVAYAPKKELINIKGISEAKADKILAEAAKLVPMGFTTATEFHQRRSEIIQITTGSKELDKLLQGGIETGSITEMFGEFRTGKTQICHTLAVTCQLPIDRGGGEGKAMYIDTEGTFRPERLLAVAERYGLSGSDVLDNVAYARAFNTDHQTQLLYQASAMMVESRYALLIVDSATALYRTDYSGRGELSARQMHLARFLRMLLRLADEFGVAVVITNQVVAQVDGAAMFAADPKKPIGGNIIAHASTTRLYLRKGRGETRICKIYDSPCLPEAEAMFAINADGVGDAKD
Summary of the method: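 Biotinylated BRC4 peptide coated onto wells, washed with PBS/0.05% Tween-20, blocked with 1% BSA/PBST, then hybridized overnight with human RAD51. Compounds tested at 0.01–100 μM in triplicate with 1% DMSO constant. Bound RAD51 detected with anti-RAD51 and HRP secondary antibody, TMB colorimetric signal quenched with 1 M HCl. EC50 ± SD reported.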

[2] = molecular target: T2, DNA repair protein RAD51 homolog 1 (Homo sapiens) (UniProt Q06609); assay: Inhibition of RAD51 interaction in human BxPC3 cells assessed as inhibition of homologous recombination incubated for 5 hrs by RT-PCR analysis; assay type: cell-based
T2 sequence (whole entry): T1 sequence (Q06609 whole entry)
Summary of the method: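 Commercial two-plasmid recombination assay in BxPC-3 cells, with compound applied at different doses for 5 h simultaneously with plasmid transfection. Tested up to 40 μM, limited by solubility. Dose giving 50% HR inhibition estimated by polynomial regression.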

BXPC-3 [3] = assay: Antiproliferative activity against human BxPC3 cells after 72 hrs in presence of olaparib by CellTiter-Glo luminescent cell viability assay; assay type: functional, cell-based
Summary of the method: (§1)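 BxPC-3 cells grown in RPMI 1640 with 10% FBS, penicillin/streptomycin and 2 mM glutamine. Disruptor given alone or with 10 μM olaparib in medium containing 0.6% DMSO, with the same DMSO in controls. Viability read at 72 h, measured alongside cell death.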

BXPC-3 [4] = assay: Antiproliferative activity against human BxPC3 cells at 20 uM after 72 hrs in presence of olaparib by CellTiter-Glo luminescent cell viability assay; assay type: functional, cell-based; summary of the method: as §1
BXPC-3 [5] = assay: Antiproliferative activity against human BxPC3 cells at 5 uM after 72 hrs in presence of olaparib by CellTiter-Glo luminescent cell viability assay; assay type: functional, cell-based; summary of the method: as §1

SMILES	EC50 [1]	further results
O=C(c1cc(Cc2n[nH]c(=O)c3ccccc23)ccc1F)N1CCN(C(=O)C2CC2)CC1		Activity (CAPAN-1): Active
O=C(O)CCC(=O)N1N=C(c2c(O)nc3ccc(Cl)cc3c2-c2ccccc2)CC1c1ccco1 (racemic)	Not Active	
COc1ccc(C2CC(c3c(O)nc4ccc(Cl)cc4c3-c3ccccc3)=NN2C(=O)CCC(=O)O)cc1 (racemic)	Not Active	
CC(C)(C)c1ccc(C2CC(c3c(-c4ccccc4)c4cc(Cl)ccc4[nH]c3=O)=NN2C(=O)CCC(=O)O)cc1 (racemic)	Not Active	
NCCC(=O)N1N=C(c2c(-c3ccccc3)c3cc(Cl)ccc3[nH]c2=O)CC1c1ccc(F)cc1 (racemic)	Not Active	
CC(=O)N1N=C(c2c(-c3ccccc3)c3cc(Cl)ccc3[nH]c2=O)CC1c1ccco1 (racemic)	Not Active	
CC(=O)N1N=C(c2c(-c3ccccc3)c3cc(Cl)ccc3[nH]c2=O)CC1c1ccc(C(F)(F)F)cc1 (racemic)	Not Active	
NC(=O)CCC(=O)N1N=C(c2c(-c3ccccc3)c3cc(Cl)ccc3[nH]c2=O)CC1c1ccc(F)cc1 (racemic)	Not Active	
CCCn1ncc2cc(C3CC(c4c(-c5ccccc5)c5cc(Cl)ccc5[nH]c4=O)=NN3C(=O)CCC(=O)O)ccc21 (racemic)	Not Active	
COc1ccc(C2CC(c3c(-c4ccccc4)c4ccccc4[nH]c3=O)=NN2C(=O)CCC(=O)O)cc1 (racemic)	Not Active	
COc1ccc(C2CC(c3c(-c4ccccc4)c4cc(Cl)ccc4[nH]c3=O)=NN2C(=O)CCC(=O)O)cc1F (racemic)	Not Active	
O=C(O)CCC(=O)N1N=C(c2c(-c3ccccc3)c3ccccc3[nH]c2=O)CC1c1ccc(C(F)(F)F)cc1 (racemic)	Not Active	
O=C(O)CCC(=O)N1N=C(c2c(-c3ccccc3)c3ccccc3[nH]c2=O)CC1c1ccc(Br)cc1 (racemic)	Not Active	
O=C(O)CCC(=O)N1N=C(c2c(-c3ccccc3)c3ccccc3[nH]c2=O)CC1c1ccc(Cl)cc1 (racemic)	Not Active	
O=C(O)CCC(=O)N1N=C(c2c(-c3ccccc3)c3cc(Cl)ccc3[nH]c2=O)CC1c1ccc2c(cnn2C2CCCCC2)c1 (racemic)	Not Active	
O=C(O)CCC(=O)N1N=C(c2c(-c3ccccc3)c3cc(Cl)ccc3[nH]c2=O)CC1c1ccc2nn(C3CCCCC3)cc2c1 (racemic)	Not Active	
COC(=O)CCC(=O)N1N=C(c2c(-c3ccccc3)c3cc(Cl)ccc3[nH]c2=O)CC1c1ccc(F)cc1 (racemic)	Not Active	

SMILES	EC50 [1]	further results
O=C(O)CCC(=O)N1N=C(c2c(-c3ccccc3)c3ccccc3[nH]c2=O)CC1c1ccc(F)cc1 (racemic)	Not Active	
O=C(O)CCC(=O)N1N=C(c2c(-c3ccccc3)c3ccccc3[nH]c2=O)CC1c1cccc(Br)c1 (racemic)	Not Active	
CCCn1cc2cc(C3CC(c4c(-c5ccccc5)c5cc(Cl)ccc5[nH]c4=O)=NN3C(=O)CCC(=O)O)ccc2n1 (racemic)	Not Active	
CS(=O)(=O)NCCC(=O)N1N=C(c2c(-c3ccccc3)c3cc(Cl)ccc3[nH]c2=O)CC1c1ccc(F)cc1 (racemic)	Not Active	
CC(=O)N1N=C(c2c(-c3ccccc3)c3cc(Cl)ccc3[nH]c2=O)CC1c1ccc(C(C)(C)C)cc1 (racemic)		inhibition [2]: inactive
CC(=O)N1N=C(c2c(-c3ccccc3)c3cc(Cl)ccc3[nH]c2=O)CC1c1ccc(Cl)cc1 (racemic)		Activity (BXPC-3 [3]): inactive
CC(=O)N1N=C(c2c(-c3ccccc3)c3cc(Cl)ccc3[nH]c2=O)CC1c1ccc2c(ccn2C)c1 (racemic)		inhibition [2]: inactive
CCC(=O)N1N=C(c2c(-c3ccccc3)c3cc(Cl)ccc3[nH]c2=O)CC1c1ccc(Br)cc1 (racemic)		Activity (BXPC-3 [3]): inactive; inhibition [2]: inactive
CCC(=O)N1N=C(c2c(-c3ccccc3)c3cc(Cl)ccc3[nH]c2=O)CC1c1ccc(Cl)cc1 (racemic)		Activity (BXPC-3 [3]): inactive; inhibition [2]: inactive
CCCn1ncc2cc(C3CC(c4c(-c5ccccc5)c5cc(Cl)ccc5[nH]c4=O)=NN3C(C)=O)ccc21 (racemic)		Activity (BXPC-3 [3]): inactive; inhibition [2]: inactive
CCn1cc2cc(-c3ccc(C4CC(c5c(-c6ccccc6)c6cc(Cl)ccc6[nH]c5=O)=NN4C(=O)CCC(=O)O)cc3)ccc2n1 (racemic)		inhibition [2]: inactive; Activity (BXPC-3 [4]): Active
CCn1ccc2cc(C3CC(c4c(-c5ccccc5)c5cc(Cl)ccc5[nH]c4=O)=NN3C(=O)CCC(=O)O)ccc21 (racemic)		Activity (BXPC-3 [3]): inactive
Cn1ccc2cc(C3CC(c4c(-c5ccccc5)c5cc(Cl)ccc5[nH]c4=O)=NN3C(=O)CCC(=O)O)ccc21 (racemic)		inhibition [2]: inactive; Activity (BXPC-3 [5]): inactive
O=C(O)CCC(=O)N1N=C(c2c(-c3ccccc3)c3cc(Cl)ccc3[nH]c2=O)CC1c1ccc(-c2ccc(Br)cc2)cc1 (racemic)		Activity (BXPC-3 [3]): inactive
O=C(O)CCC(=O)N1N=C(c2c(-c3ccccc3)c3cc(Cl)ccc3[nH]c2=O)CC1c1ccc(-c2ccc(F)cc2)cc1 (racemic)		Activity (BXPC-3 [3]): inactive
O=C(O)CCC(=O)N1N=C(c2c(-c3ccccc3)c3cc(Cl)ccc3[nH]c2=O)CC1c1ccc(Br)cc1 (racemic)		Activity (BXPC-3 [3]): inactive; inhibition [2]: inactive
